Each block holds one molecule with its values, some of them ahead of it. Activity calls are given as the source filed them. The rule behind the calls is not given here.
Experiments:
[1] = AUC (0 to t) in Wistar rat plasma at 10 mg/kg administered through oral gavage by LC/MS/MS analysis; assay type: ADME, organism-based
[2] = AUC (0 to t) in Wistar rat brain at 10 mg/kg administered through oral gavage by LC/MS/MS analysis; assay type: ADME, organism-based
Method in brief: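 Male Wistar rats (230 ± 15 g), fasted overnight, given an oral suspension (1% Tween 80, 0.5% NaCMC; 1 mg/mL, 10 mL/kg). Blood and brain were collected discretely at 0.5, 2, 4 and 8 h. Brain was washed in PBS pH 7.4, weighed and homogenized, then acetonitrile-precipitated with internal standard. LC/MS/MS against standards in blank brain homogenate; n=4.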

[3] = tested on: Rattus norvegicus; assay: Neuroprotective activity in po dosed 6-OHDA-lesioned Wistar rat model of parkinson disease assessed as increase in L-DOPA induced contralateral rotations pretreated for 30 mins followed by benserazide addition and subsequent L-DOPA stimulation for 30 mins measured at 60 mins post dose; assay type: functional, organism-based
Method in brief: (§1)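 Male Wistar rats (295–305 g) anesthetized with ketamine/xylazine and given desipramine 10 mg/kg i.p. 30 min before 6-OHDA lesioning. At two weeks, rats were screened with apomorphine 0.05 mg/kg i.p. and kept only if they made ≥100 rotations in 1 h. Compound (30 or 100 mg/kg p.o., in 1% Tween 80/0.5% MC) was given 30 min before benserazide. L-DOPA 4 mg/kg i.p. followed 30 min later. Contralateral rotations counted over 2 h; one-way ANOVA with Dunnett's test.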

[4] = tested on: Rattus norvegicus; assay: Neuroprotective activity in 6-OHDA-lesioned Wistar rat model of parkinson disease assessed as increase in L-DOPA induced contralateral rotations at 100 mg/kg, po pretreated for 30 mins followed by benserazide addition and subsequent L-DOPA stimulation for 30 mins measured up to 2 hrs; assay type: functional, organism-based; method in brief: as §1
[5] = Ratio of AUC (0 to t) in Wistar rat brain to AUC (0 to t) in Wistar rat plasma at 10 mg/kg administered through oral gavage by LC/MS/MS analysis; assay type: ADME, organism-based; conditions: brain and plasma, read-out: Ratio AUC
Method in brief: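 Male Wistar rats (230 ± 15 g), fasted overnight, water ad libitum; single oral dose of 10 mg/kg as suspension in 1% Tween 80/0.5% NaCMC, n=4. Blood and brain collected by discrete sampling at 0.5, 2, 4 and 8 h post dose. Brain washed in PBS and homogenised, plasma and homogenate precipitated with acetonitrile plus internal standard, LC/MS/MS; AUC0-t from non-compartmental analysis.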

[6] = Metabolic stability in rat hepatocytes at 1 uM after 3 to 30 mins by LC-MS/MS analysis; assay type: ADME, cell-based, Hepatocyte
[7] = target: Voltage-gated inwardly rectifying potassium channel KCNH2 (Homo sapiens, UniProt Q12809); assay: Inhibition of [3H]-astemizole binding to human ERG at 10 uM after 2 hrs by liquid scintillation counting method relative to control; conditions: 2 h, 10 µM
Chain of Voltage-gated inwardly rectifying potassium channel KCNH2 (Q12809 whole entry): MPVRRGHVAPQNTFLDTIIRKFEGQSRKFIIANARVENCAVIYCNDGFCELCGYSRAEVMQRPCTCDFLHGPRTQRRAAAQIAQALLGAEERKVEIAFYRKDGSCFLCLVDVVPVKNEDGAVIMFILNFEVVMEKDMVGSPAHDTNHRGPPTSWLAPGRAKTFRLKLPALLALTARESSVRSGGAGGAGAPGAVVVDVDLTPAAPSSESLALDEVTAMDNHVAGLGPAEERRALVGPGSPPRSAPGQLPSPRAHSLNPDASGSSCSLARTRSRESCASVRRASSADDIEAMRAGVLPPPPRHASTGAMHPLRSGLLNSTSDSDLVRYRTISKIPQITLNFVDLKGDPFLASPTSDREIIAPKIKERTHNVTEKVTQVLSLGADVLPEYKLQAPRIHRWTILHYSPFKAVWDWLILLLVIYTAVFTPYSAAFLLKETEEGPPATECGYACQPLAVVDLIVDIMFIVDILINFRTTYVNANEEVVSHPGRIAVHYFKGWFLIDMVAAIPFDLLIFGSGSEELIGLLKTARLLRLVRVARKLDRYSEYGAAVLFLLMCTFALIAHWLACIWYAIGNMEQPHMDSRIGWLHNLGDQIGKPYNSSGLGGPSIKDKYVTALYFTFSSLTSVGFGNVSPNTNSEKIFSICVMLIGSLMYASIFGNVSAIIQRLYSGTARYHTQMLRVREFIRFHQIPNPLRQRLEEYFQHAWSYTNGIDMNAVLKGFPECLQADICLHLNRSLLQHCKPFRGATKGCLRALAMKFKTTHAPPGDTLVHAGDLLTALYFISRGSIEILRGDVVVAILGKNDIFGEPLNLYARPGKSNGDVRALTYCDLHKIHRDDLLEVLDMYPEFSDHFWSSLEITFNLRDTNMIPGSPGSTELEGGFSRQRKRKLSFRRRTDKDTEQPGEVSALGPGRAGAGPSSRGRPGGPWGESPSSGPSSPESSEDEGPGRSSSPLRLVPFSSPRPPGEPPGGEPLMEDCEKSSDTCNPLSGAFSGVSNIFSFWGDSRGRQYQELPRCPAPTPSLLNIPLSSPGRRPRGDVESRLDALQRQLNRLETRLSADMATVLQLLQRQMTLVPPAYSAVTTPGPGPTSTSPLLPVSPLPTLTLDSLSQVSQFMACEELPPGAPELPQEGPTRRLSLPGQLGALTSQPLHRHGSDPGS

[8] = target: T1, Adenosine receptor A1 (Homo sapiens, UniProt P30542); assay: Antagonist activity at human adenosine A1 receptor expressed in HEK293 cell membranes assessed as decrease in CPA/forskolin-induced cAMP level pretreated for 15 mins followed by agonist addition for 15 mins and subsequent forskolin stimulation measured after 30 mins; assay type: functional, cell-based
T1 sequence (P30542 whole entry): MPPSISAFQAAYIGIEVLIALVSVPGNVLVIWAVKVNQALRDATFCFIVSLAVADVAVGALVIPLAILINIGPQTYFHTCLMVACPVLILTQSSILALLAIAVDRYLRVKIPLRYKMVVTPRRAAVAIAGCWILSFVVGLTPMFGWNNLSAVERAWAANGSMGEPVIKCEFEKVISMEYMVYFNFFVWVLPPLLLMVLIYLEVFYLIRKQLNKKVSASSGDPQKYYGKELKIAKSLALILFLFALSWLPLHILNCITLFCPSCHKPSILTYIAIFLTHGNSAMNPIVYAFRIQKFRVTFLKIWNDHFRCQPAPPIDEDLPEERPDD
Method in brief: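 HTRF cAMP assay in overnight-seeded HEK cells expressing human A1, A2A or A2B, pretreated with ADA 1 U/ml for 90 min at 37 °C. Cells were given compound at increasing concentrations for 15 min, then agonist at room temperature in incomplete DMEM with ADA: CPA 1 nM, 15 min (A1); CGS-21680 10 nM, 30 min (A2A); NECA 70 nM, 15 min (A2B). Rolipram 20 μM for A1 and A2A; forskolin 30 min for A1 only. 12 concentrations, triplicates; IC50/Ki by curve fitting.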

AUC(0-t) [1]: 4700 nM·h
AUC(0-t) [2]: 1100 nM·h
Kp [5]: 0.25
SMILES: CCN(CC)C1CCC(C)(C(=O)Nc2nc3c(OC)ccc(N4CCOCC4)c3s2)CC1 (stereo not drawn)
Activity [3]: Dose-dependent effect
Activity [4]: Active

Stability [6]: Stable
SMILES: COc1cnc(N2CCOCC2)c2sc(NC(=O)C(C)(C)Oc3ccc(F)cc3)nc12

SMILES: COc1ccc(N2CCOCC2)c2sc(NC(=O)C3(C)CCC(C)(O)CC3)nc12 (stereo not drawn)
inhibition (INH) [7]: Not Active

Ki [8]: 2 µM
SMILES: COc1ccc(N2CCOCC2)c2sc(NC(=O)C(C)(C)Oc3ccc(F)cc3)nc12

— ChEMBL document CHEMBL4002602, “Design, Synthesis of Novel, Potent, Selective, Orally Bioavailable Adenosine A2A Receptor Antagonists and Their Biological Evaluation” (J Med Chem, 2017)
